Laboratory results: ChEMBL document CHEMBL1151222, “A new lariciresinol-type butyrolactone lignan derived from hydroxymatairesinol and its identification in spruce wood” (J Nat Prod, 2004)
One block for each molecule: values may come before it.

Legend:
Set-up in all cases: dose 50 mg/kg, route oral
Details in all cases: in vivo
[1] = test system: Rattus norvegicus; test: Metabolic stability in Sprague-Dawley rat assessed as urinary excretion of isohydroxymatairesinol at 50 mg/kg, po after 48 hrs; type: ADME, organism-based, Urine
Procedure, shortened: (§1)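 Five female Sprague-Dawley rats on RM1 diet received a single oral gavage of the lignan preparation in vehicle at 50 mg/kg. Individual 48 h urine was hydrolysed enzymatically, solid-phase extracted at pH 4.0 and measured by negative-ion HPLC-MS/MS MRM against calibration curves in spiked blank rat urine. Background was subtracted. Excretion is excreted molar amount per administered molar amount of that same component, reported as mean ± SD.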

[2] = test system: Rattus norvegicus; test: Metabolic stability in Sprague-Dawley rat assessed as conversion to isohydroxymatairesinol level at 50 mg/kg, po after 48 hrs; type: ADME, organism-based
Procedure, shortened: (§2)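 Five female Sprague-Dawley rats were kept on RM1 diet before and during the study. A knotwood-derived lignan preparation was given once by oral gavage in vehicle at 50 mg/kg, and individual urine was collected over 48 h. Urine was enzymatically hydrolysed, solid-phase extracted at pH 4.0 and analysed by negative-mode HPLC-ESI-MS/MS MRM. Pre-dose background was subtracted. Conversion is excreted molar amount per total administered molar amount, reported as mean ± SD.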

[3] = test system: Rattus norvegicus; test: Metabolic stability in Sprague-Dawley rat assessed as urinary excretion of hydroxymatairesinol at 50 mg/kg, po after 48 hrs; type: ADME, organism-based, Urine; procedure, shortened: as §1
[4] = test system: Rattus norvegicus; test: Metabolic stability in Sprague-Dawley rat assessed as conversion to hydroxymatairesinol level at 50 mg/kg, po after 48 hrs; type: ADME, organism-based; procedure, shortened: as §2
[5] = test system: Rattus norvegicus; test: Metabolic stability in Sprague-Dawley rat assessed as urinary excretion of allo-hydroxymatairesinol at 50 mg/kg, po after 48 hrs; type: ADME, organism-based, Urine; procedure, shortened: as §1
[6] = test system: Rattus norvegicus; test: Metabolic stability in Sprague-Dawley rat assessed as conversion to allo-hydroxymatairesinol level at 50 mg/kg, po after 48 hrs; type: ADME, organism-based; procedure, shortened: as §2

Activity [1]: 5.9%
Activity [2]: 39 nmol
Structure (SMILES): COc1cc(C[C@H]2C(=O)O[C@H](c3ccc(O)c(OC)c3)[C@H]2CO)ccc1O [ISOHYDROXYMATAIRESINOL]

Activity [3]: 6%
Activity [4]: 1100 nmol
Structure (SMILES): COc1cc(C[C@H]2C(=O)OC[C@@H]2[C@H](O)c2ccc(O)c(OC)c2)ccc1O [HYDROXYMATAIRESINOL]

Activity [5]: 14.3%
Activity [6]: 1400 nmol
Structure (SMILES): COc1cc(C[C@H]2C(=O)OC[C@@H]2[C@@H](O)c2ccc(O)c(OC)c2)ccc1O
